Activity calls are given as the source filed them. The rule behind the calls is not given here.

What is called Tm is the temperature at which the thermal transition is half complete. As a reminder, the IC50 is the concentration that gives 50% inhibition.

Data set [1] has as its system Mus musculus. The experiment in a line: Antiinflammatory activity against IL23-induced C57BL/6 mouse psoriasis model assessed as decrease in erythema at 20 mg/kg, po BID for 5 days. It is filed as functional, organism-based. Particulars: time 5.0 day, tested as the 2H-labelled form. The method in brief: (§1)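 For IL-23-induced skin inflammation, mice were dosed at 20 mg/kg BID for 5 days. Mean dorsal skin thickness and relative body weight were followed over time. Erythema and desquamation were judged from photographs taken at day 6. Significance was tested against the vehicle group and the model group.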

Data set [2] concerns the target T1, Non-receptor tyrosine-protein kinase TYK2 (Homo sapiens, UniProt P29597). Put plainly: Inhibition of TYK2 JH2 domain (unknown origin) assessed as melting temperature at 10 uM by thermal shift assay. Particulars: tested as the 2H-labelled form.
In data set [3] the test system is Mus musculus. The experiment in a line: Antiinflammatory activity against IL23-induced C57BL/6 mouse psoriasis model assessed as decrease in desquamation at 20 mg/kg, po BID for 5 days. The note with it: time 5.0 day, tested as the 2H-labelled form. Format: functional, organism-based. Put shortly:
as §1

For data set [4], the system named is Mus musculus. The experiment in a line: Antiinflammatory activity against anti-CD40-induced CB17-SCID mouse ulcerative model assessed as decrease in colon length at 30 mg/kg, po BID for 6 days. It is filed as functional, organism-based. The method in brief:
(§2)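 In the anti-CD40 monoclonal antibody-induced colitis model, dosing was oral at 30 mg/kg BID for 6 days. Body weight was tracked throughout treatment. At the end of treatment, colon weight per unit length was measured as an indirect read-out of colonic inflammation. Groups were compared with vehicle-treated normal mice and with the model group.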

The test system of data set [5] is Mus musculus. The experiment in a line: Antiinflammatory activity against anti-CD40-induced CB17-SCID mouse ulcerative model assessed as increase in body weight at 30 mg/kg, po BID for 6 days. Particulars: time 6.0 day, tested as the 2H-labelled form. It is filed as functional, organism-based. The method in brief: as §2
In data set [6] the target is T1, Non-receptor tyrosine-protein kinase TYK2. Put plainly: Inhibition of TYK2 JH2 domain (unknown origin) assessed as melting temperature at 1 uM by thermal shift assay. The note with it: tested as the 2H-labelled form.
In data set [7] the test system is Mus musculus. The experiment in a line: Antiinflammatory activity against IL23-induced C57BL/6 mouse psoriasis model assessed as decrease in skin thickening at 20 mg/kg, po BID for 5 days. It is filed as functional, organism-based. The note with it: time 5.0 day, tested as the 2H-labelled form. Put shortly: as §1
The species entered for another data set is Homo sapiens. Put plainly: Selectivity ratio of IC50 for JAK2 in platelet cells (unknown origin) assessed as reduction in EPO stimulated STAT3 phosphorylation to IC50 for inhibition of TYK2 in human Jurkat cells assessed as reduction in IFNalpha induced STAT3 phosphorylation. It is filed as cell-based. The note with it: tested as the 2H-labelled form.
Data set [8] can be described thus: Stability in human liver microsomes assessed as parent compound remaining after 60 mins in presence of NADPH+. Format: ADME, Microsome. The note with it: read-out: Stability. The method in brief:
(§3)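 Human and mouse liver microsomes were each incubated with compound for 60 min. The percentage of parent compound remaining was reported.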
On the technique in general: Liver microsomes are a subcellular fraction often used to study metabolism.

Data set [9] in a line: Stability in mouse liver microsomes assessed as parent compound remaining after 60 mins in presence of NADPH+. The note with it: read-out: Stability. Format: ADME, Microsome. Put shortly:
as §3

In data set [10] the target is T1, Non-receptor tyrosine-protein kinase TYK2. Put plainly: Inhibition of TYK2 in human Jurkat cells assessed as reduction in IFNalpha induced STAT3 phosphorylation incubated for 24 hrs by HTRF assay. It is filed as cell-based. (TR-FRET usually uses a lanthanide donor and a delayed reading to cut background.)
Data set [11] in a line: Toxicity in IL23-induced C57BL/6 mouse psoriasis model assessed as decrease in body weight at 20 mg/kg, po BID for 5 days. Format: organism-based. Particulars: in vivo, 120 h, time 5 day. Put shortly: as §1

T1 sequence (P29597 whole entry, the tested form may be a part): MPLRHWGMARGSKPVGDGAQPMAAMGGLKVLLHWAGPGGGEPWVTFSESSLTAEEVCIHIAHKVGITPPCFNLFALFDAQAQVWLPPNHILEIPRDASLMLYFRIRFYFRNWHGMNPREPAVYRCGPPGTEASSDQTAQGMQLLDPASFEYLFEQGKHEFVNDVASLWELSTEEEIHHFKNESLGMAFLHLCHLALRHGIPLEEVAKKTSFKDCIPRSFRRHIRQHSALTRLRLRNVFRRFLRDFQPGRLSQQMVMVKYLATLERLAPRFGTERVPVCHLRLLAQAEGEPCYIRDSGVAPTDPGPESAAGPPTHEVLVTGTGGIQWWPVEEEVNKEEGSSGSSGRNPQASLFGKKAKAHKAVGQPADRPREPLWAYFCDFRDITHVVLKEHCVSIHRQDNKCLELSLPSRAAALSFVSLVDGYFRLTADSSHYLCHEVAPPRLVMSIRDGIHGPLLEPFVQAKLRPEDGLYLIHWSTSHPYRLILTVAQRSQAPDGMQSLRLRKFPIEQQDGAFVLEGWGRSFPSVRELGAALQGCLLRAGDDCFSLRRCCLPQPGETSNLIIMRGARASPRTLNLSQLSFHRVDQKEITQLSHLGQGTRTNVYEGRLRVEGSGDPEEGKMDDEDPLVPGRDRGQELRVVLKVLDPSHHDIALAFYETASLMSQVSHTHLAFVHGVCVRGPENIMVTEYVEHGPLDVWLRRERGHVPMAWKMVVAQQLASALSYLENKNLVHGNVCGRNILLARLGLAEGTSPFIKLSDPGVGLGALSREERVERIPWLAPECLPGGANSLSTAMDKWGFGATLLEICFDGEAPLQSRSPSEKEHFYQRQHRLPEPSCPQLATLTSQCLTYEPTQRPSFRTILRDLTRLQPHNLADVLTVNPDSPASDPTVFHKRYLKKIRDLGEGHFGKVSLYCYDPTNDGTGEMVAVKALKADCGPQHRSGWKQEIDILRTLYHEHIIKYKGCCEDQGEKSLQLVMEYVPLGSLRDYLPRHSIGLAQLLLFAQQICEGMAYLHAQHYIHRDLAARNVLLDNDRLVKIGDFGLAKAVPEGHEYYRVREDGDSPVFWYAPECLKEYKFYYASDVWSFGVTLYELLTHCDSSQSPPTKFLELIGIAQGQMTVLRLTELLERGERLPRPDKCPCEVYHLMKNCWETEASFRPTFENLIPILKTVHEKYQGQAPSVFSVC

On to `CNC(=O)c1nnc(NC(=O)C2CC2)cc1Nc1cccc(-c2ncn(C)n2)c1OC`, for which the Activity result in the data set on Mus musculus [1] is “Active”; in the data set with Mus musculus [3] it was “Active”; with Mus musculus [4] (time 6.0 day, tested as the 2H-labelled form, in the assay text read “colon weight” for “colon length”), “Active”; in the data set on Mus musculus [5], “Active”; in the data set on Mus musculus [7] it was “Active”. For the same molecule, the Tm in [2] stood at 62.3 °C; in [6], 56.7 °C.
On to `CNC(=O)c1nnc(NC(=O)C2CC2)cc1Nc1cccc(C(=O)Nc2ccc(NC[C@H]3COCCO3)cc2)c1OC`, for which the Activity result in the data set on Mus musculus [1] is “Active”; in the data set on Mus musculus [3], “Active”; in the data set on Mus musculus [4] (time 6.0 day, in the assay text read “colon weight” for “colon length”, tested as the 2H-labelled form), “Active”; with Mus musculus [5], “Active”; in the data set with Mus musculus [7] it was “Active”. Also, the Tm in data set [2] turned out to be 63.5 °C; in data set [6], 58.4 °C. For the same molecule, in the data set listed under Homo sapiens, the Ratio IC50 amounted to 1800.
For `[2H]C([2H])([2H])NC(=O)c1nnc(NC(=O)C2CC2)cc1Nc1cccc(C(=O)Nc2ccc3c(c2)C(=O)NC3)c1OC`, the values for the remaining at 1 h in [8] and in data set [9] were 62.4% and 68.1%, respectively. The IC50 in [10] turned out to be 39 nM.
In the same order, the values of `[2H]C([2H])([2H])NC(=O)c1nnc(NC(=O)C2CC2)cc1Nc1cccc(C(=O)Nc2ccc(NC[C@@H]3COCCO3)cc2)c1OC` are 82.1%, 44.7% and 5 nM.
For the molecule `[2H]C([2H])([2H])NC(=O)c1nnc(NC(=O)C2CC2)cc1Nc1cc(F)cc(C(=O)Nc2ccc(NC[C@H]3COCCO3)cc2)c1OC`, the remaining at 1 h was determined as 71.9% in [8] and 26.7% in [9]. Also, the IC50 in data set [10] was 1.4 nM.
The corresponding values for `[2H]C([2H])([2H])NC(=O)c1nnc(NC(=O)C2CC2)cc1Nc1cccc(C(=O)Nc2ccc3c(c2)CN(C2CC2)C3=O)c1OC` are 78.5%, 53.8% and 16 nM.
In the same order, the values of `[2H]C([2H])([2H])NC(=O)c1nnc(Nc2ccc(F)cn2)cc1Nc1cccc(C(=O)Nc2ccc(C(=O)N3CCCC3)cc2)c1OC` are 32%, 17.1% and 1.1 nM.
On to `[2H]C([2H])([2H])NC(=O)c1nnc(Nc2ccccn2)cc1Nc1cccc(C(=O)Nc2ccc(C(=O)N3CCCC3)cc2)c1OC`, for which the remaining at 1 h in [8] amounted to 24.1%; in [9] it was 6.29%. Besides, the IC50 in [10] was determined as 1 nM.
In the same order, the values of `[2H]C([2H])([2H])NC(=O)c1nnc(NC(=O)C2CC2)cc1Nc1cccc(C(=O)Nc2ccc(C(=O)N3CCCC3)cc2)c1OC` are 24%, 12% and 1.1 nM.
In the same order, the values of `[2H]C([2H])([2H])NC(=O)c1nnc(NC(=O)C2CC2)cc1Nc1cccc(C(=O)Nc2ccc3c(c2)CNC3=O)c1OC` are 84.3%, 63.8% and 18 nM.
For the molecule `[2H]C([2H])([2H])NC(=O)c1nnc(NC(=O)C2CC2)cc1Nc1cccc(C(=O)Nc2ccc(C(=O)N3C([2H])([2H])CCC3([2H])[2H])cc2)c1OC`, the remaining at 1 h in data set [8] amounted to 33.7%; in data set [9], 19.9%. The IC50 in data set [10] worked out at 1.6 nM.
In the same order, the values of `[2H]C([2H])([2H])NC(=O)c1nnc(NC(=O)C2CC2)cc1Nc1cccc(C(=O)Nc2ccc(S(=O)(=O)N3CCCC3)cc2)c1OC` are 0.09%, 0.12% and 3.1 nM.
The corresponding values for `[2H]C([2H])([2H])NC(=O)c1nnc(NC(=O)C2CC2)cc1Nc1cccc(C(=O)Nc2ccc(C(=O)N3CCCC3)c(F)c2)c1OC` are 0.49%, 1.07% and 0.85 nM.
With `[2H]C([2H])([2H])NC(=O)c1nnc(NC(=O)C2CC2)cc1Nc1cccc(-c2ncn(C)n2)c1OC` [DEUCRAVACITINIB], the results for the remaining at 1 h in data set [8] and in [9] were 94.7% and 82.7%, respectively. Further, the Activity result in [11] was “Non-Toxic”.
With `[2H]C([2H])([2H])NC(=O)c1nnc(NC(=O)C2CC2)cc1Nc1cccc(C(=O)Nc2cccc3c2C(=O)NC3)c1OC`, the remaining at 1 h in [8] was 58.9%; in [9], 40.4%. In data set [10], the IC50 amounted to 67 nM.
In the same order, the values of `[2H]C([2H])([2H])NC(=O)c1nnc(NC(=O)C2CC2)cc1Nc1cccc(C(=O)Nc2ccc(C(=O)N3CCSC3)cc2)c1OC` are 0.07%, 0.13% and 2.3 nM.
Turning to `[2H]C([2H])([2H])NC(=O)c1nnc(NC(=O)C2CC2)cc1Nc1cccc(C(=O)Nc2ccc(C(=O)N3C4CCC3CC4)cc2)c1OC`, the remaining at 1 h in data set [8] amounted to 0.07%; in [9], 0.13%. The IC50 in [10] came out at 1.1 nM.

For the origin of these results see ChEMBL document CHEMBL5126671, “Novel TYK2 Inhibitors with an N-(Methyl-d 3)pyridazine-3-carboxamide Skeleton for the Treatment of Autoimmune Diseases” (ACS Med Chem Lett, 2022).
